Data as given in ChEMBL document CHEMBL1667809, “Synthesis and in vitro antibacterial activity of 7-(3-alkoxyimino-5-amino/methylaminopiperidin-1-yl)fluoroquinolone derivatives” (Bioorg Med Chem Lett, 2011).
Values after ≈ are worked out from the molar mass of the structure shown.

Legend:
[1] = tested on: Staphylococcus aureus; assay: Antibacterial activity against Staphylococcus aureus ATCC 25923 after 18 to 24 hrs by agar dilution method; assay type: functional
How it was run: (§1)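 Agar dilution on Petri dishes, each inoculated with 10⁴ cfu of the strain and incubated at 35 °C for 18–24 h. MIC read as the lowest compound concentration giving no visible growth on the plate.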

[2] = tested on: Staphylococcus aureus; assay: Antibacterial activity against methicillin-sensitive Staphylococcus aureus 10-04 after 18 to 24 hrs by agar dilution method; assay type: functional; how it was run: as §1
[3] = tested on: Staphylococcus aureus; assay: Antibacterial activity against methicillin-resistant Staphylococcus aureus 10-05 after 18 to 24 hrs by agar dilution method; assay type: functional
How it was run: (§2)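 Agar dilution on Petri dishes, each inoculated with 10⁴ cfu. Plates incubated at 35 °C for 18–24 h. MIC taken as the lowest test-compound concentration giving no visible growth on the plate. Reference drugs gemifloxacin, ciprofloxacin and levofloxacin run alongside for comparison.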

[4] = tested on: Staphylococcus epidermidis; assay: Antibacterial activity against methicillin-sensitive Staphylococcus epidermidis 10-4 after 18 to 24 hrs by agar dilution method; assay type: functional; how it was run: as §1
[5] = tested on: Staphylococcus epidermidis; assay: Antibacterial activity against methicillin-resistant Staphylococcus epidermidis 10-5 after 18 to 24 hrs by agar dilution method; assay type: functional; how it was run: as §2
[6] = tested on: Streptococcus pneumoniae; assay: Antibacterial activity against Streptococcus pneumoniae 1001 after 18 to 24 hrs by agar dilution method; assay type: functional; how it was run: as §1
[7] = tested on: Streptococcus pyogenes; assay: Antibacterial activity against Streptococcus hemolyticus 1002 after 18 to 24 hrs by agar dilution method; assay type: functional; how it was run: as §1
[8] = tested on: Escherichia coli; assay: Antibacterial activity against Escherichia coli ATCC 25922 after 18 to 24 hrs by agar dilution method; assay type: functional; how it was run: as §1
[9] = tested on: Escherichia coli; assay: Antibacterial activity against Escherichia coli 10-02 after 18 to 24 hrs by agar dilution method; assay type: functional; how it was run: as §1
[10] = tested on: Klebsiella pneumoniae; assay: Antibacterial activity against Klebsiella pneumoniae 10-1 after 18 to 24 hrs by agar dilution method; assay type: functional; how it was run: as §1
[11] = tested on: Pseudomonas aeruginosa; assay: Antibacterial activity against Pseudomonas aeruginosa ATCC 27853 after 18 to 24 hrs by agar dilution method; assay type: functional; how it was run: as §1
[12] = tested on: Pseudomonas aeruginosa; assay: Antibacterial activity against Pseudomonas aeruginosa 10-1 after 18 to 24 hrs by agar dilution method; assay type: functional; how it was run: as §1
[13] = Cytotoxicity against african green monkey Vero cells after 24 hrs; assay type: cell-based; conditions: chlorocebus sabaeus
How it was run: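 Vero cells exposed to graded compound concentrations for 24 h, then viability assessed; CC₅₀ derived from the viability data.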

[14] = tested on: Staphylococcus epidermidis; assay: Ratio of compound MIC to GMFX MIC for methicillin-resistant Staphylococcus epidermidis 10-5; assay type: functional
[15] = tested on: Staphylococcus epidermidis; assay: Ratio of compound MIC to LVFX MIC for methicillin-resistant Staphylococcus epidermidis 10-5; assay type: functional
[16] = tested on: Staphylococcus epidermidis; assay: Ratio of compound MIC to CPFX MIC for methicillin-resistant Staphylococcus epidermidis 10-5; assay type: functional
[17] = tested on: Staphylococcus aureus; assay: Ratio of compound MIC to GMFX MIC for methicillin-sensitive Staphylococcus aureus 10-04; assay type: functional
[18] = tested on: Staphylococcus aureus; assay: Ratio of compound MIC to LVFX MIC for methicillin-sensitive Staphylococcus aureus 10-04; assay type: functional
[19] = tested on: Staphylococcus aureus; assay: Ratio of compound MIC to CPFX MIC for methicillin-sensitive Staphylococcus aureus 10-04; assay type: functional
[20] = tested on: Staphylococcus aureus; assay: Ratio of compound MIC to GMFX MIC for methicillin-resistant Staphylococcus aureus 10-05; assay type: functional
[21] = tested on: Staphylococcus aureus; assay: Ratio of compound MIC to LVFX MIC for methicillin-resistant Staphylococcus aureus 10-05; assay type: functional
[22] = tested on: Staphylococcus aureus; assay: Ratio of compound MIC to CPFX MIC for methicillin-resistant Staphylococcus aureus 10-05; assay type: functional
[23] = tested on: Streptococcus pyogenes; assay: Ratio of compound MIC to GMFX MIC for Streptococcus hemolyticus 1002; assay type: functional
[24] = tested on: Streptococcus pyogenes; assay: Ratio of compound MIC to LVFX MIC for Streptococcus hemolyticus 1002; assay type: functional
[25] = tested on: Streptococcus pyogenes; assay: Ratio of compound MIC to CPFX MIC for Streptococcus hemolyticus 1002; assay type: functional

Row | Compound | MIC [1] | MIC [2] | MIC [3] | MIC [4] | MIC [5] | MIC [6] | MIC [7] | MIC [8] | MIC [9] | MIC [10] | MIC [11] | MIC [12] | CC50 at 24 h [13] | Ratio [14] | Ratio [15] | Ratio [16] | Ratio [17] | Ratio [18] | Ratio [19] | also measured
1 | CCO/N=C1\CC(N)CN(c2c(F)cc3c(=O)c(C(=O)O)cn4c3c2OC[C@@H]4C)C1 (stereo partly drawn) | 0.25 µg/mL (≈ 0.597 µM) | 0.5 µg/mL (≈ 1.19 µM) | 4 µg/mL (≈ 9.56 µM) | 0.5 µg/mL (≈ 1.19 µM) | 2 µg/mL (≈ 4.78 µM) | 0.25 µg/mL (≈ 0.597 µM) | 8 µg/mL (≈ 19.1 µM) | 0.25 µg/mL (≈ 0.597 µM) | 0.25 µg/mL (≈ 0.597 µM) | 64 µg/mL (≈ 153 µM) | 8 µg/mL (≈ 19.1 µM) | 32 µg/mL (≈ 76.5 µM) | 1240 µM | 4 | 4 | 8 | 4 | 4 | 4 | –
2 | CCO/N=C1\CC(N)CN(c2c(F)cc3c(=O)c(C(=O)O)cn(C4CC4)c3c2OC)C1 (stereo not drawn) | 0.25 µg/mL (≈ 0.578 µM) | 0.125 µg/mL (≈ 0.289 µM) | 2 µg/mL (≈ 4.62 µM) | 1 µg/mL (≈ 2.31 µM) | 2 µg/mL (≈ 4.62 µM) | 0.125 µg/mL (≈ 0.289 µM) | 8 µg/mL (≈ 18.5 µM) | 0.25 µg/mL (≈ 0.578 µM) | 0.25 µg/mL (≈ 0.578 µM) | 128 µg/mL (≈ 296 µM) | 8 µg/mL (≈ 18.5 µM) | > 128 µg/mL | 879 µM | 4 | 4 | 8 | 16 | 16 | 16 | Ratio [20]: 2; Ratio [21]: 2; Ratio [22]: 2
3 | CO/N=C1\CC(N)CN(c2c(F)cc3c(=O)c(C(=O)O)cn(C4CC4)c3c2OC)C1 (stereo not drawn) | 0.25 µg/mL (≈ 0.597 µM) | 0.5 µg/mL (≈ 1.19 µM) | 4 µg/mL (≈ 9.56 µM) | 2 µg/mL (≈ 4.78 µM) | 4 µg/mL (≈ 9.56 µM) | 0.25 µg/mL (≈ 0.597 µM) | 4 µg/mL (≈ 9.56 µM) | 0.25 µg/mL (≈ 0.597 µM) | 0.25 µg/mL (≈ 0.597 µM) | 64 µg/mL (≈ 153 µM) | 4 µg/mL (≈ 9.56 µM) | 4 µg/mL (≈ 9.56 µM) | 885 µM | 2 | 2 | 4 | 4 | 4 | 4 | Ratio [23]: 2; Ratio [24]: 2; Ratio [25]: 2
4 | CCO/N=C1\CC(N)CN(c2c(F)cc3c(=O)c(C(=O)O)cn(C4CC4)c3c2F)C1 (stereo not drawn) | 0.25 µg/mL (≈ 0.595 µM) | 0.5 µg/mL (≈ 1.19 µM) | 4 µg/mL (≈ 9.51 µM) | 0.5 µg/mL (≈ 1.19 µM) | 4 µg/mL (≈ 9.51 µM) | 0.25 µg/mL (≈ 0.595 µM) | 64 µg/mL (≈ 152 µM) | 0.25 µg/mL (≈ 0.595 µM) | 0.25 µg/mL (≈ 0.595 µM) | 64 µg/mL (≈ 152 µM) | 8 µg/mL (≈ 19 µM) | > 128 µg/mL | 1320 µM | 2 | 2 | 4 | 4 | 4 | 4 | –
5 | CCO/N=C1\CC(NC)CN(c2c(F)cc3c(=O)c(C(=O)O)cn(C4CC4)c3c2F)C1 (stereo not drawn) | 0.5 µg/mL (≈ 1.15 µM) | 0.25 µg/mL (≈ 0.575 µM) | 4 µg/mL (≈ 9.21 µM) | 0.5 µg/mL (≈ 1.15 µM) | 2 µg/mL (≈ 4.6 µM) | 1 µg/mL (≈ 2.3 µM) | 128 µg/mL (≈ 295 µM) | 0.25 µg/mL (≈ 0.575 µM) | 0.5 µg/mL (≈ 1.15 µM) | > 128 µg/mL | 128 µg/mL (≈ 295 µM) | > 128 µg/mL | 1010 µM | 2 | 2 | – | 4 | 4 | 4 | –
6 | CNC1C/C(=N\OC)CN(c2c(F)cc3c(=O)c(C(=O)O)cn(C4CC4)c3c2OC)C1 (stereo not drawn) | 0.5 µg/mL (≈ 1.16 µM) | 0.5 µg/mL (≈ 1.16 µM) | 2 µg/mL (≈ 4.62 µM) | 1 µg/mL (≈ 2.31 µM) | 4 µg/mL (≈ 9.25 µM) | 0.5 µg/mL (≈ 1.16 µM) | 8 µg/mL (≈ 18.5 µM) | 0.25 µg/mL (≈ 0.578 µM) | 0.25 µg/mL (≈ 0.578 µM) | 128 µg/mL (≈ 296 µM) | 64 µg/mL (≈ 148 µM) | 128 µg/mL (≈ 296 µM) | 1090 µM | 2 | 2 | 4 | 4 | 4 | 4 | –
7 | CCO/N=C1\CC(NC)CN(c2c(F)cc3c(=O)c(C(=O)O)cn(C4CC4)c3c2OC)C1 (stereo not drawn) | 0.5 µg/mL (≈ 1.12 µM) | 0.5 µg/mL (≈ 1.12 µM) | 8 µg/mL (≈ 17.9 µM) | 0.25 µg/mL (≈ 0.56 µM) | 4 µg/mL (≈ 8.96 µM) | 1 µg/mL (≈ 2.24 µM) | 128 µg/mL (≈ 287 µM) | 0.25 µg/mL (≈ 0.56 µM) | 0.25 µg/mL (≈ 0.56 µM) | 128 µg/mL (≈ 287 µM) | 128 µg/mL (≈ 287 µM) | 128 µg/mL (≈ 287 µM) | 1520 µM | 2 | 2 | 4 | 4 | 4 | 4 | –
